Screening results from PubChem.
AF4-AF9 inh – MLL-AF4/AF9 protein interaction inhibition; P42568; AlphaScreen, biotin-AF4 peptide binding to FLAG-AF9; inhibition, % at 10 µM; 0.47% of 350,000 active;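 active = every replicate reaching a set inhibition limit, whatever the replicate mean, cut at about 25% in these data; inconclusive = mean inhibition reaches that limit but some replicates miss it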;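 note: 0% = plate neutral control median and 100% = total signal loss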
Target sequence (P42568 whole entry, looked up): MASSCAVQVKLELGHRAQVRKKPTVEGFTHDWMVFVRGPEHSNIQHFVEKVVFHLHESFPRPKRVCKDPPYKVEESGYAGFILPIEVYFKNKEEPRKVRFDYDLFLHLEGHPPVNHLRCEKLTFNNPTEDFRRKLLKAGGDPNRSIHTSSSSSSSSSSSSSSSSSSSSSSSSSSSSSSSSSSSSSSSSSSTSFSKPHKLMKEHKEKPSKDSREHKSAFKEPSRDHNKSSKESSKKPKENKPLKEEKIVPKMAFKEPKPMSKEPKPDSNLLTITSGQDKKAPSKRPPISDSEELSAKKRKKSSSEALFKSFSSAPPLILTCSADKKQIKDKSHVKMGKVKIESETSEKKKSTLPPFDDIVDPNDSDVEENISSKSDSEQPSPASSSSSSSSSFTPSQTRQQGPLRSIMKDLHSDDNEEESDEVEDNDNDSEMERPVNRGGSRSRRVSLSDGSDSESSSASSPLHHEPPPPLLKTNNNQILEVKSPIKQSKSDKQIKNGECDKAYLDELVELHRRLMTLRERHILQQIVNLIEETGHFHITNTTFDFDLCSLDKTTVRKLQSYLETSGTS
Ecoli rRNA inh – inhibits bacterial ribosomal RNA function over humanized ribosomes; E. coli WT GFP vs humanized-ribosome RFP mutants, fluorescence, 24 h; active compounds read low; DMSO median 0, no signal -100; GFP signal change (wild-type ribosome), % (test concentration not listed); 1.6% of 350,000 active; AID 720706;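 active = significant combined selectivity score with lowered wild-type GFP, culture density cut under 30%, mutant RFP and density less affected; inactive = any of these conditions unmet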
DENV2 CPE rescue – protects cells from dengue virus 2 cytopathic effect; DENV2-infected cells, cytopathic effect rescue, plate reader; CPE inhibition, % at 9.99 µM; 1.7% of 350,000 active; AID 651640; in the data active = CPE inhibition above about 20%, passing the limit was not always enough; inconclusive = no clear call, values can overlap the other calls; tested in BHK-21 cells;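 note: 0% = median of neutral control wells and 100% = median of positive control wells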
S100A4 MyoIIA – blocks human S100A4 binding to myosin IIA peptide. AID 652163. S100A4/TAMRA-MyoIIA peptide fluorescence polarization. inhibition, % at 10.7 µM. 0.14% of 360,000 active;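 active = mean inhibition of at least 70% across replicates, with every replicate also reaching that level; inconclusive = mean inhibition reaches 70% but some replicates fall short; inactive = mean inhibition below 70%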
Target sequence (P26447 whole entry, looked up): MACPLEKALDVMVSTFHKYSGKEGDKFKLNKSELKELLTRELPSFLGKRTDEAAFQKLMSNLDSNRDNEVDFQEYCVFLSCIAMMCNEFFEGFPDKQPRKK
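Material: S100A4 monomer protein / Buffer or medium: 50 mM HEPES pH 7.2, 10 mM CaCl2, 100 mM KCl / Times: 5 min incubation before reading / Benchmarks: neutral control DMSO, positive control TFP / Reagent: labelled myosin peptide probe, 5 nM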
Cneo AK release – causes C. neoformans cell lysis | adenylate kinase release luminescence, 4 h; normalised: neutral wells 0, clomiphene wells 100 | lysis activity, % at 15 µM | 0.2% of 360,000 active;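 active = mean lysis activity across replicates of at least 80%, whatever share of replicates individually reach that level; inactive = mean lysis activity below 80%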
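Test system: log-phase Cryptococcus neoformans yeast cells. Input: 5 × 10^6 yeast cells/mL. Medium: fresh YPD growth medium. Doses: single dose. Incubation: static 4 h at 37 °C with compound, 1 h detection. Measured by: luminescent adenylate kinase detection reagent. Read-out: signal increase indicating cell lysis. Benchmarks: Clomiphene.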
PfHsp90 yeast 2 – inhibits growth of yeast expressing Plasmodium falciparum Hsp90. S. cerevisiae expressing PfHsp90, BacTiter-Glo ATP, 48 h; yeast lacking PDR1 and PDR3 efflux regulators. inhibition, % at 9.4 µM. 0.32% of 310,000 active. AID 504621;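 active = every replicate shows inhibition above about 80%, whatever the replicate mean, limit read from the data; inconclusive = mean inhibition reaches the set limit but some replicate falls short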;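 note: 0% = DMSO neutral controls and 100% = 20 µM radicicol positive controls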
An asterisk follows results filed as active; ? = inconclusive; nt = no result shown; + = active, no number; ! = a repeat was not active. Rows were chosen to be rich in hits. Some 3.2% of all compounds tested hit in one or more screens of this group.

SMILES | AF4-AF9 inh | Ecoli rRNA inh | DENV2 CPE rescue | S100A4 MyoIIA | Cneo AK release | PfHsp90 yeast 2
COc1ccc(CN(C)CC(=O)Nc2cccc3ccccc23)cc1F | 0 | -15 | ? | -2 | -1 | 9
C[C@H](CO)N1C[C@H](C)[C@@H](CN(C)S(=O)(=O)c2ccccc2)Oc2ccc(NS(=O)(=O)c3ccc(F)cc3)cc2CC1=O | 1 | -5 | 2 | -9 | -1 | nt
O=C(c1ccncc1)N1CC2(C1)[C@@H](c1ccccc1)[C@@H](CO)N2Cc1ccccn1 | -1 | 6 | -2 | 9 | nt | nt
CC(C)N(C(=O)CSc1nnc(CSc2ncccn2)n1C)C(C)C | -1 | 13 | 33* | 4 | 3 | 14
Cc1ccc(SCC(=O)Nc2ccc(-c3nc4ccccc4[nH]3)cc2)cc1 | 6 | -2 | 38* | 1 | nt | 16
CCOC(=O)N1CCN(S(=O)(=O)c2ccc(C)c(C(=O)NC3CCCCC3)c2)CC1 | -2 | 11 | -3 | 127* | -2 | -16
CC1CCCN(c2ccc3nc4ccccc4c(=O)n3n2)C1 (configuration not stated) | 2 | -18* | -3 | -7 | nt | -9
CCOc1cc(-c2sc(Nc3ccc(CC)cc3)n[n+]2-c2ccccc2)ccc1OC | 27* | 10 | -15 | -6 | 0 | 1
C[C@@H]1CN([C@@H](C)CO)S(=O)(=O)c2ccc(-c3cncnc3)cc2O[C@H]1CN(C)CC1CC1 | -1 | -1 | ? | -20 | -3 | nt
O=C(C[C@@H]1CC[C@H](NC(=O)C2CC2)[C@H](CO)O1)NCCCN1CCOCC1 | -2 | 2 | 6 | 1 | 18 | nt
O=C(C[C@H]1C[C@H]2c3cc(NC(=O)NC4CCCC4)ccc3O[C@H]2[C@@H](CO)O1)NCc1cccc(F)c1 | nt | 5 | nt | nt | nt | nt
C/C=C/C(=O)Nc1cccc(C2=NOC3(C2)C[C@H](C(N)=O)N(C(=O)/C=C/C)C3)c1 (some centres not stated) | 0 | 4 | -6 | 2 | -2 | -6
COc1ccc2c3c(n(C)c2c1)[C@@H](CO)N(C(=O)c1ccccn1)CC31CCN(C)CC1 | -5 | 9 | 35* | nt | nt | nt
N#Cc1ccc(-c2nc3ccc(Br)cn3c2Cc2ccsc2)cc1 | -1 | -2 | 0 | 9 | 0 | nt
C[C@@H]1CN([C@@H](C)CO)C(=O)CCCn2cc(nn2)CO[C@H]1CN(C)S(=O)(=O)c1ccc(Oc2ccccc2)cc1 | -1 | 0 | -2 | 82*! | -1 | nt
COCC(=O)Nc1ccc2c(c1)OC[C@@H](C)N(Cc1cncnc1)C[C@H](C)[C@H](OC)CN(C)C2=O | nt | 1 | nt | nt | nt | nt
CC(=O)N(c1ccccc1C)S(=O)(=O)c1ccc(Cl)cc1 | -8 | -23 | -3 | -22 | nt | 3
Cc1cc(C(=O)N/N=C/c2ccc(-c3cccc(Cl)c3)o2)n[nH]1 | 0 | -23* | 3 | 8 | -1 | -22
CC(C)CNC(=O)[C@@]1(C)c2ccccc2C(=O)N(Cc2ccccc2)[C@H]1c1ccc(CO)cc1 | -3 | nt | -5 | 14 | -1 | nt
CO[C@@H]1CN(C)C(=O)c2ccc(NS(=O)(=O)c3cccc(F)c3)cc2OC[C@H](C)N(Cc2cc(F)ccc2F)C[C@@H]1C | -2 | -5 | 28* | -3 | -3 | nt
Cn1nc(C(F)(F)F)c2cc(C(=O)Nc3ccc(F)c(Cl)c3)sc21 | -4 | -30* | 13 | -4 | nt | -4
C[C@H]1CN([C@@H](C)CO)C(=O)Cc2cc(NC(=O)NC3CCCCC3)ccc2O[C@@H]1CN(C)Cc1ccc2c(c1)OCO2 | -3 | -8 | 4 | 8 | 51 | nt
C[C@H](CO)N1C[C@H](C)[C@H](CN(C)Cc2ccc(C(=O)Nc3ccccc3N)cc2)Oc2c(NC(=O)Nc3ccc(F)cc3)cccc2C1=O | -1 | 3 | 36* | 3 | nt | nt
C[C@@H]1CN([C@H](C)CO)C(=O)c2cccc(NC(=O)Nc3ccc(F)cc3)c2O[C@H]1CN(C)C(=O)Nc1ccccc1 | 0 | -4 | 13 | 1 | 1 | nt
C=CCN=c1scc(-c2ccccc2)n1/N=C/c1ccccn1 | 28* | -47 | ? | 0 | -4 | -23
SMILES | AF4-AF9 inh | Ecoli rRNA inh | DENV2 CPE rescue | S100A4 MyoIIA | Cneo AK release | PfHsp90 yeast 2
O=S(=O)(Cc1ccccc1)N1CC2(C1)[C@H](c1ccccc1)[C@H](CO)N2CC1CCCC1 | nt | -16 | nt | nt | nt | nt
Cc1nn(C)cc1NC(=O)C[C@@H]1CC[C@@H]2[C@@H](COc3ccc(NC(=O)C4CCC4)cc3C(=O)N2C)O1 | nt | -16* | nt | nt | nt | nt
C[C@H]1CN([C@@H](C)CO)C(=O)Cc2cc(NC(=O)Nc3cccc4ccccc34)ccc2O[C@H]1CN(C)Cc1ccc(C(F)(F)F)cc1 | -1 | 0 | 33* | 4 | 4 | nt
CC(=O)c1ccc(-n2cc(-c3ccc(C(C)(C)C)cc3)[n+]3c2SCCC3)cc1 | 6 | -55 | -2 | -6 | nt | 12
COCCNC(=O)C[C@H]1CC[C@H]2[C@@H](COC[C@H](O)CN2C(=O)Nc2ccc3c(c2)OCO3)O1 | 9 | 5 | 5 | 1 | -1 | nt
CC(=O)c1c(C)[nH]c(C(=O)OCC(=O)N(C)c2c(N)n(Cc3ccccc3)c(=O)[nH]c2=O)c1C | 3 | 0 | 143* | -2 | -3 | -14
O=C(NCCNC(=O)c1cc(F)cc(F)c1)c1cc(F)cc(F)c1 | -2 | 15 | 30* | -4 | -1 | -9
C[C@@H]1CN([C@@H](C)CO)C(=O)c2cccc(NC(=O)C3CCOCC3)c2O[C@@H]1CN(C)C | -1 | 6 | ? | -27 | -3 | nt
CC(C)NC(=O)N(C)C[C@@H]1OCCCC[C@H](C)Oc2ccc(NC(=O)CCC(F)(F)F)cc2C(=O)N([C@@H](C)CO)C[C@H]1C | -2 | 1 | 1 | -9 | 0 | nt
Cc1cccn2c(=O)c(/C=C(\C#N)C(=O)NCc3ccco3)c(N3CCCCCC3)nc12 | nt | -30* | -4 | 1 | 2 | nt
Cc1nc(C(=O)NNC(=O)c2cccc(Cl)c2)c(C(F)(F)F)o1 | -4 | -27* | 0 | -1 | -6 | 12
CCCn1nnnc1NCc1ccccc1F | -6 | 10 | 0 | -4 | 12 | -6
Oc1c(CN2CCN(c3ccccc3)CC2)cc(Br)c2cccnc12 | 21 | -21 | 4 | -12 | 0 | 124*
COc1ccccc1NS(=O)(=O)c1cccc(C(=O)NN)c1 | nt | nt | nt | nt | -2 | 10
